Bioassay records deposited in PubChem BioAssay by several laboratories.
OX1R antag-1: antagonists of human orexin 1 receptor | inhibition, % at 5 µM | hit rate 0.43% among 330,000 | CHO/OX1R cells, Fluo-8 calcium fluorescence, orexin A;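 active = inhibition above its plate's threshold, mean inhibition of all tested compounds on the plate plus 3 SD, cut at about 37% in these data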;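 also: 0% = orexin A challenge wells and 100% = SB-334867-A antagonist wells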
EP2 antag: EP2 receptor (human) inhibition. inhibition, % at 25 µM. hit rate 0.52% among 260,000. C6 glioma cells expressing human EP2, cAMP TR-FRET; cells stimulated with saturating PGE2;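 active = percent inhibition above 40 after rounding to a whole number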;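 also: rat C6 glioma host cells with rolipram phosphodiesterase inhibitor present; the protocol text gives 20 µM as final concentration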
Target sequence (P43116 whole entry, looked up): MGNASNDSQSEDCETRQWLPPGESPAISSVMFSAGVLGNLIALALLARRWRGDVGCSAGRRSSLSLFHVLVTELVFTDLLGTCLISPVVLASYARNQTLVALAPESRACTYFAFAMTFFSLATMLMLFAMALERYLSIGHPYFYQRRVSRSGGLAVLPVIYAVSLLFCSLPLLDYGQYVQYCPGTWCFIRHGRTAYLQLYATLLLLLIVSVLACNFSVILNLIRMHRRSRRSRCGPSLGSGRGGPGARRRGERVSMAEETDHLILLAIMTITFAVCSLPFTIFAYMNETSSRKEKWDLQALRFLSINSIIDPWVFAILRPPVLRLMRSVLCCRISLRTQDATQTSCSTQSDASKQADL
OX1R antag-2: blocks the human orexin 1 receptor; AID 485270; inhibition, % at 6.6 µM; OX1R-expressing cells, FRET antagonist read-out; O43613; hit rate 1.8% among 330,000; in the data active = inhibition mostly above about 38%, no sharp cut-off; inactive = mostly below about 40%;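 also: 0% = agonist challenge alone and 100% = reference antagonist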
CHO parental Ca: counter-screen for OX1R antagonists: effect in parental CHO cells | parental CHO-K1, ATP-induced calcium, Fluo-8 fluorescence | AID 463079 | inhibition, % at 5.6 µM | hit rate 0.63% among 330,000;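 active = inhibition above that plate's mean sample inhibition plus 3 SD, cut at about 26% in these data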;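 also: 0% = ATP-challenged DMSO wells and 100% = DMSO wells without ATP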
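Assay system: untransfected parental CHO cell line. Also added: ATP agonist challenge. Dosing: one dose, 5.6 µM nominal. Measured by: Fluo-8 fluorescence. Read-out: % inhibition. Benchmarks: ATP wells versus no-ATP DMSO wells. Repeats: no replicates.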
EP2 mod: EP2 receptor (human) modulation. P43116. EP2-expressing cells, cAMP HTRF FRET, PGE2 co-stimulation. induction, % at 25 µM. hit rate 0.83% among 260,000;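 active = compounds whose cAMP rise, as percent of the full-agonist control response, exceeds 60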;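 also: rat C6 glioma line stably carrying human EP2 under a CMV promoter; the protocol text gives 20 µM as final concentration; 100% = response of wells given 1 µM PGE2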
GPR7 antag: antagonists of human GPR7 (neuropeptides B/W receptor 1); P48145; GPR7-expressing cells, fluorescence antagonist assay; inhibition, % at 4.4 µM; hit rate 1.1% among 290,000; AID 1861; in the data active = inhibition above about 16%, passing the limit was not always enough;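 also: cells stimulated with the agonist NPW; 0% = agonist with vehicle and 100% = vehicle without agonist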
The depositor's hits bear a star; · = not tested or not shown. This is a sample that favours compounds with a hit; in the whole collection about 3.7% have one here.

SMILES	OX1R antag-1	EP2 antag	OX1R antag-2	CHO parental Ca	EP2 mod	GPR7 antag
CC1CN(c2ccc(Cl)cc2[N+](=O)[O-])CCN1S(C)(=O)=O (stereo unspecified)	-19	8	12	-4	-3	1
CC(NCc1ccc(S(N)(=O)=O)cc1)C(=O)Nc1ccc([N+](=O)[O-])cc1Cl (stereo unspecified)	-5	6	66*	-3	-79	2
COc1cccc(NC(=O)CN(C)C(=O)c2cn(-c3ccccc3)nc2-c2cccs2)c1	9	·	51*	1	·	·
COc1ccc(OCC(=O)Nc2ccc(N3CCN(C(=O)c4ccccc4C)CC3)cc2)cc1	-8	4	16	-10	-11	-10
CCOC(=O)CNC(=O)c1ccc2[nH]c3ccccc3c2c1	-5	10	17	-12	-74	-9
COc1ccc(NC(=O)n2ncc3c(C)cccc32)cc1OC	-29	·	35*	-21	·	-2
COc1ccc(S(=O)(=O)Nc2cccc(S(=O)(=O)N3CCCCC3)c2)cc1	-5	·	50*	-26	·	·
C/C=C(/C)C(=O)OC1CC(C)(C)C[C@H]2C3=CC[C@@H]4[C@@]5(C)CCC(O[C@@H]6O[C@@H](C(=O)O)[C@@H](O)C(O[C@@H]7OC[C@H](O)[C@@H](O)[C@@H]7O[C@@H]7OC(CO)C(O)[C@@H](O)[C@@H]7O)C6O[C@@H]6OC(CO)C(O)C(O)C6O)[C@@](C)(CO)[C@@H]5CC[C@]4(C)[C@]3(C)CC(O)[C@@]12CO (stereo partly specified)	104*	·	24	101*	·	·
Cc1nc(SCc2ccccc2)[nH]c(=O)c1CC(=O)OCC(C)C	-19	·	6	0	·	-8
CC(C)(C)C(=O)NC(=S)NNC(=O)c1ccc(-c2ccccc2)cc1	103*	9	-5	100*	-66	103*
COc1ccccc1C1(NC(=O)Cc2nc3nc(C)cc(=O)n3[nH]2)CCCC1	·	5	·	·	-32	·
CC(C)[C@H](NS(=O)(=O)c1ccccc1F)C(=O)NC1CCCCC1	29	·	39*	-11	·	·
O=C(CN(c1cccc(C(F)(F)F)c1)S(=O)(=O)c1ccc(Cl)c([N+](=O)[O-])c1)NCc1ccccc1	22	10	20	17	-18	41*
CCOc1cc(C(=O)NCCc2ccc(S(N)(=O)=O)cc2)cc(OCC)c1OCC	-11	4	7	-8	8	-14
Cc1nc2ccccn2c1C(=O)N/N=C/c1ccc([N+](=O)[O-])o1	-12	7	65*	7	-26	-14
CC1(c2ccc(OC(F)F)cc2)NC(=O)N(CC(=O)NC2CCCCC2)C1=O (stereo unspecified)	-9	6	2	-18	-3	7
Cc1cc(C(=O)N2CCN(c3ccccc3)CC2)no1	6	5	4	-4	-5	-9
Nc1nc(Nc2cccc(F)c2)nc2ccccc12	3	6	57*	-9	-34	-10
O=C(Nc1ccccc1N1CCCCC1)c1ncoc1-c1cccs1	·	·	·	·	66*	·
C=CCOn1c(=O)c(-c2ccc(OC)c(OC)c2)[n+]([O-])c2ccccc21	-33	5	61*	-7	24	-11
C=C(C)C(O)CC/C(C)=C/Cc1c(O)ccc(C(=O)/C=C/c2ccc(O)cc2)c1O (stereo unspecified)	30	·	2	31*	·	·
Clc1ccc2c(N3CCC(CCC4CCN(c5ncnc6cc(Cl)ccc56)CC4)CC3)ncnc2c1	·	52*	·	·	15	·
CC(C)(C)C1CCc2onc(C(=O)Nc3cccc(O)c3)c2C1 (stereo unspecified)	0	25	9	14	43	-12
CC(C)(C)OC(=O)NCc1ccc(CNC(=O)c2nc[nH]c2C(=O)NCc2ccc(CNC(=O)OC(C)(C)C)cc2)cc1	21	·	0	2	·	·
CCCC[C@@]1(C2CCCC2)Cc2cc(OCC(=O)O)c(Cl)c(Cl)c2C1=O	-9	13	43*	-17	42	·
SMILES	OX1R antag-1	EP2 antag	OX1R antag-2	CHO parental Ca	EP2 mod	GPR7 antag
O=C(Nc1ccc(Cl)cc1)N1CCCN(c2ccc(C(F)(F)F)cc2[N+](=O)[O-])CC1	57*	10	16	35	-21	-14
CCOC(=O)C1CCN(C2=NC(=O)/C(=C/c3ccc(Cl)cc3)S2)CC1	-11	·	1	-12	·	7
COc1ccccc1CNC(=O)COC(=O)c1ccccn1	-13	·	6	-2	·	·
COc1cccc(N(CC(=O)NCCSCc2ccco2)S(=O)(=O)c2ccccc2)c1	23	·	45*	-13	·	4
Nc1nc(N)c(CCCCc2ccccc2)c(N)n1	·	14	·	·	-21	·
C[C@@H]1CC[C@@]2(O[C@@H](CCO)C[C@@H](O)[C@@H]2O)O1	4	12	11	-12	·	·
COc1cc(/C=C/C(=O)c2ccc3c(c2)OCO3)cc(Cl)c1O	49*	·	13	44*	·	18
Cc1ccccc1CN1C(=O)c2ccccc2Sc2ccc(C(=O)NCCN3CCOCC3)cc21	-20	·	9	-37	·	23
O=C(COC(=O)c1ccc([N+](=O)[O-])s1)NCCc1ccccc1	-10	·	27*	-12	·	·
CCOC(=O)c1c(C)[nH]c(C)c1C(=O)CSc1nnnn1-c1ccccc1	-17	15	35	-17	64*	-12
COc1cccc(C(=O)Nc2cccc3ccccc23)c1	·	·	·	·	·	0
Cn1cccc1/C=C1\SC(=Nc2cccc(O)c2)NC1=O	-15	5	42*	-7	-24	-2
O=C(NCC1CCCO1)c1ccc2nc(N3CCCCC3)sc2c1 (stereo unspecified)	-15	9	10	8	-33	9
CCOc1cccc(C(=O)Nc2ccc3[nH]ncc3c2)c1	12	·	10	-7	·	-6
O=C(N/N=C/c1cc([N+](=O)[O-])ccc1O)c1cccc2cc[nH]c12	49*	16	34	57*	-16	-4
O=[N+]([O-])c1ccc(/C=[N+](\[O-])[C@@H]2CCCC[C@@H]2/[N+]([O-])=C/c2ccc([N+](=O)[O-])o2)o1	-18	·	42*	-8	·	-12
CCOC(=O)c1oc2ccc(S(=O)(=O)n3nc(-c4ccccc4)cc3N)cc2c1C	-6	13	18	32*	-23	-2
COc1ccc(Nc2nc(-c3cccnc3)cs2)c(OC)c1	·	·	·	·	·	2
Fc1ccc(Nc2nc(-c3ccncc3)nc3ccccc23)cc1	-26	11	13	-9	9	-7
CCOC(=O)C1(Cc2ccccc2C)CCCN(C(=O)c2ccccn2)C1 (stereo unspecified)	-10	9	27	-2	10	-2
O=C(OCC(=O)N1CCCC1=O)c1ccc(Cl)cc1[N+](=O)[O-]	-4	·	58*	7	·	·
Cc1nc(-c2ccccc2)sc1C1(C)CC(c2ccc([N+](=O)[O-])cc2)=NO1 (stereo unspecified)	-26	5	21	-26	-25	·
O=C(NC1CCCCC1)C1CCCN1S(=O)(=O)c1cccc2nsnc12 (stereo unspecified)	-3	4	60*	0	-9	-8
CC1(C)CC(=O)C=C(Nc2ccc([N+](=O)[O-])cc2)C1	-16	·	29*	-8	·	-3
CCc1cccc2c(C(=O)C(NC(C)CC)c3ccccc3)c[nH]c12 (stereo unspecified)	-10	·	23	-16	·	11
